In ChEMBL document CHEMBL1932936, “Oxidative folding of lysozyme with aromatic dithiols, and aliphatic and aromatic monothiols” (Bioorg Med Chem, 2012):
≈ marks a conversion by molar mass, not a printed value. Blank lines part the entries; values can stand above or below the compound they belong to.

How the values were obtained:
[1] = molecular target: Lysozyme C (Gallus gallus) (UniProt P00698); assay: Renaturation of 0.1 mg/mL reduced hen egg white lysozyme assessed as apparent rate of renaturation at 0.5 mM at pH 7 by Micrococcus lysodeikticus lysis-based enzyme assay in presence of 0.2 mM GSSG
Chain of Lysozyme C (Gallus gallus) (P00698 whole entry): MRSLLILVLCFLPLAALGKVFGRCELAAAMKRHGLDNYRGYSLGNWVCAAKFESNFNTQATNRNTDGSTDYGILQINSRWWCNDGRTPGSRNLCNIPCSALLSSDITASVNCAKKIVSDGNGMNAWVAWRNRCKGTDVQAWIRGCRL
Procedure, shortened: (§1)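 Reduced lysozyme (10 mg/mL) diluted 100-fold into deoxygenated renaturation buffer: 0.1 M bis tris propane–HCl (pH 7.0) or 0.1 M Tris–HCl (pH 8.0), 1 mM EDTA, 0.5 M Gdn HCl, thiol plus GSSG. Mixed by vortexing for 15 s, held at 25 °C. 20 µL aliquots taken at set times and assayed for recovery of enzymatic activity.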

[2] = molecular target: Lysozyme C (Gallus gallus) (UniProt P00698); assay: Renaturation of 0.1 mg/mL reduced hen egg white lysozyme assessed as maximum enzyme activity at 0.5 mM at pH 7 by Micrococcus lysodeikticus lysis-based enzyme assay in presence of 0.2 mM GSSG; set-up: scale not given: the % may be the effect or the level left; procedure, shortened: as §1
[3] = molecular target: Lysozyme C (Gallus gallus) (UniProt P00698); assay: Renaturation of 0.1 mg/mL reduced hen egg white lysozyme assessed as maximum enzyme activity at 3 mM at pH 7 by Micrococcus lysodeikticus lysis-based enzyme assay in presence of 0.2 mM GSSG; set-up: scale not given: the % may be the effect or the level left; procedure, shortened: as §1
[4] = molecular target: Lysozyme C (Gallus gallus) (UniProt P00698); assay: Renaturation of 0.1 mg/mL reduced hen egg white lysozyme assessed as maximum enzyme activity at 0.5 mM at pH 8 by Micrococcus lysodeikticus lysis-based enzyme assay in presence of 0.2 mM GSSG; set-up: scale not given: the % may be the effect or the level left; procedure, shortened: as §1
[5] = molecular target: Lysozyme C (Gallus gallus) (UniProt P00698); assay: Renaturation of 0.1 mg/mL reduced hen egg white lysozyme assessed as maximum enzyme activity at 3 mM at pH 8 by Micrococcus lysodeikticus lysis-based enzyme assay in presence of 0.2 mM GSSG; set-up: scale not given: the % may be the effect or the level left; procedure, shortened: as §1
[6] = molecular target: Lysozyme C (Gallus gallus) (UniProt P00698); assay: Renaturation of 0.1 mg/mL reduced hen egg white lysozyme assessed as apparent rate of renaturation at 3 mM at pH 7 by Micrococcus lysodeikticus lysis-based enzyme assay in presence of 0.2 mM GSSG; procedure, shortened: as §1
[7] = molecular target: Lysozyme C (Gallus gallus) (UniProt P00698); assay: Renaturation of 0.1 mg/mL reduced hen egg white lysozyme assessed as apparent rate of renaturation at 0.5 mM at pH 8 by Micrococcus lysodeikticus lysis-based enzyme assay in presence of 0.2 mM GSSG; procedure, shortened: as §1
[8] = molecular target: Lysozyme C (Gallus gallus) (UniProt P00698); assay: Renaturation of 0.1 mg/mL reduced hen egg white lysozyme assessed as apparent rate of renaturation at 3 mM at pH 8 by Micrococcus lysodeikticus lysis-based enzyme assay in presence of 0.2 mM GSSG; procedure, shortened: as §1
[9] = molecular target: Lysozyme C (Gallus gallus) (UniProt P00698); assay: Renaturation of 1 mg/mL reduced hen egg white lysozyme assessed as maximum enzyme activity at 40 mM at pH 7 by Micrococcus lysodeikticus lysis-based enzyme assay in presence of 1 mM GSSG; set-up: scale not given: the % may be the effect or the level left
Procedure, shortened: (§2)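 Reduced lysozyme prepared in 0.1 M acetic acid with 6 M Gdn HCl, pH 2.5, then neutralised to pH 7.0 or 8.0 with KOH and set to 10 mg/mL. Diluted 10-fold into deoxygenated buffer: 0.1 M bis tris propane–HCl (pH 7.0) or Tris–HCl (pH 8.0), 1 mM EDTA, thiol plus GSSG. Final 1 mg/mL protein, 1.7 M Gdn HCl, 25 °C. Aliquots taken over time, diluted and assayed for activity.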

[10] = molecular target: Lysozyme C (Gallus gallus) (UniProt P00698); assay: Renaturation of 1 mg/mL reduced hen egg white lysozyme assessed as maximum enzyme activity at 40 mM at pH 8 by Micrococcus lysodeikticus lysis-based enzyme assay in presence of 1 mM GSSG; set-up: scale not given: the % may be the effect or the level left; procedure, shortened: as §2
[11] = molecular target: Lysozyme C (Gallus gallus) (UniProt P00698); assay: Renaturation of 1 mg/mL reduced hen egg white lysozyme assessed as apparent rate of renaturation at 40 mM at pH 7 by Micrococcus lysodeikticus lysis-based enzyme assay in presence of 1 mM GSSG; procedure, shortened: as §2
[12] = molecular target: Lysozyme C (Gallus gallus) (UniProt P00698); assay: Renaturation of 1 mg/mL reduced hen egg white lysozyme assessed as apparent rate of renaturation at 40 mM at pH 8 by Micrococcus lysodeikticus lysis-based enzyme assay in presence of 1 mM GSSG; procedure, shortened: as §2
[13] = molecular target: Lysozyme C (Gallus gallus) (UniProt P00698); assay: Renaturation of 1 mg/mL reduced hen egg white lysozyme assessed as maximum enzyme activity at 20 mM at pH 8 by Micrococcus lysodeikticus lysis-based enzyme assay in presence of 1 mM GSSG; set-up: scale not given: the % may be the effect or the level left
Procedure, shortened: (§3)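 Reduced lysozyme was dissolved in 0.1 M acetic acid with 6 M Gdn HCl (pH 2.5), brought to pH 7.0 or 8.0 with KOH, and set to 10 mg/mL by A280. It was then diluted 10-fold into deoxygenated buffer: 0.1 M bis tris propane–HCl or Tris–HCl, 1.25 M Gdn HCl, 1 mM EDTA, thiol plus GSSG. Final protein was 1 mg/mL, final Gdn HCl 1.7 M, 25 °C. Aliquots taken at intervals and assayed for activity. Errors are standard deviations.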

[14] = Solubility of the compound in water; type: physicochemical; conditions: buffer
[15] = molecular target: Lysozyme C (Gallus gallus) (UniProt P00698); assay: Renaturation of 1 mg/mL reduced hen egg white lysozyme assessed as apparent rate of renaturation at 10 mM at pH 7 by Micrococcus lysodeikticus lysis-based enzyme assay in presence of 1 mM GSSG; procedure, shortened: as §3
[16] = molecular target: Lysozyme C (Gallus gallus) (UniProt P00698); assay: Renaturation of 1 mg/mL reduced hen egg white lysozyme assessed as apparent rate of renaturation at 20 mM at pH 7 by Micrococcus lysodeikticus lysis-based enzyme assay in presence of 1 mM GSSG; procedure, shortened: as §3
[17] = molecular target: Lysozyme C (Gallus gallus) (UniProt P00698); assay: Renaturation of 1 mg/mL reduced hen egg white lysozyme assessed as apparent rate of renaturation at 20 mM at pH 8 by Micrococcus lysodeikticus lysis-based enzyme assay in presence of 1 mM GSSG; procedure, shortened: as §3
[18] = molecular target: Lysozyme C (Gallus gallus) (UniProt P00698); assay: Renaturation of 1 mg/mL reduced hen egg white lysozyme assessed as maximum enzyme activity at 10 mM at pH 7 by Micrococcus lysodeikticus lysis-based enzyme assay in presence of 1 mM GSSG; set-up: scale not given: the % may be the effect or the level left; procedure, shortened: as §3
[19] = molecular target: Lysozyme C (Gallus gallus) (UniProt P00698); assay: Renaturation of 1 mg/mL reduced hen egg white lysozyme assessed as maximum enzyme activity at 20 mM at pH 7 by Micrococcus lysodeikticus lysis-based enzyme assay in presence of 1 mM GSSG; set-up: scale not given: the % may be the effect or the level left; procedure, shortened: as §3
[20] = molecular target: Lysozyme C (Gallus gallus) (UniProt P00698); assay: Renaturation of 0.1 mg/mL reduced hen egg white lysozyme assessed as maximum enzyme activity at 2 mM at pH 7 by Micrococcus lysodeikticus lysis-based enzyme assay in presence of 0.2 mM GSSG; set-up: scale not given: the % may be the effect or the level left; procedure, shortened: as §1
[21] = molecular target: Lysozyme C (Gallus gallus) (UniProt P00698); assay: Renaturation of 0.1 mg/mL reduced hen egg white lysozyme assessed as maximum enzyme activity at 2 mM at pH 8 by Micrococcus lysodeikticus lysis-based enzyme assay in presence of 0.2 mM GSSG; set-up: scale not given: the % may be the effect or the level left; procedure, shortened: as §1
[22] = Solubility of the compound at pH 7; type: physicochemical; conditions: buffer
[23] = molecular target: Lysozyme C (Gallus gallus) (UniProt P00698); assay: Renaturation of 0.1 mg/mL reduced hen egg white lysozyme assessed as apparent rate of renaturation at 2 mM at pH 7 by Micrococcus lysodeikticus lysis-based enzyme assay in presence of 0.2 mM GSSG; procedure, shortened: as §1
[24] = molecular target: Lysozyme C (Gallus gallus) (UniProt P00698); assay: Renaturation of 0.1 mg/mL reduced hen egg white lysozyme assessed as apparent rate of renaturation at 2 mM at pH 8 by Micrococcus lysodeikticus lysis-based enzyme assay in presence of 0.2 mM GSSG; procedure, shortened: as §1
[25] = molecular target: Lysozyme C (Gallus gallus) (UniProt P00698); assay: Renaturation of 0.1 mg/mL reduced hen egg white lysozyme assessed as maximum enzyme activity at 0.25 mM at pH 8 by Micrococcus lysodeikticus lysis-based enzyme assay in presence of 0.2 mM GSSG; set-up: scale not given: the % may be the effect or the level left; procedure, shortened: as §1
[26] = molecular target: Lysozyme C (Gallus gallus) (UniProt P00698); assay: Renaturation of 0.1 mg/mL reduced hen egg white lysozyme assessed as maximum enzyme activity at 1 mM at pH 8 by Micrococcus lysodeikticus lysis-based enzyme assay in presence of 0.2 mM GSSG; set-up: scale not given: the % may be the effect or the level left; procedure, shortened: as §1
[27] = Solubility of the compound at pH 8; type: physicochemical; conditions: buffer
[28] = molecular target: Lysozyme C (Gallus gallus) (UniProt P00698); assay: Renaturation of 0.1 mg/mL reduced hen egg white lysozyme assessed as apparent rate of renaturation at 0.25 mM at pH 8 by Micrococcus lysodeikticus lysis-based enzyme assay in presence of 0.2 mM GSSG; procedure, shortened: as §1
[29] = molecular target: Lysozyme C (Gallus gallus) (UniProt P00698); assay: Renaturation of 0.1 mg/mL reduced hen egg white lysozyme assessed as apparent rate of renaturation at 1 mM at pH 8 by Micrococcus lysodeikticus lysis-based enzyme assay in presence of 0.2 mM GSSG; procedure, shortened: as §1
[30] = molecular target: Lysozyme C (Gallus gallus) (UniProt P00698); assay: Renaturation of 1 mg/mL reduced hen egg white lysozyme assessed as maximum enzyme activity at 10 mM at pH 8 by Micrococcus lysodeikticus lysis-based enzyme assay in presence of 1 mM GSSG; set-up: scale not given: the % may be the effect or the level left; procedure, shortened: as §3
[31] = molecular target: Lysozyme C (Gallus gallus) (UniProt P00698); assay: Renaturation of 1 mg/mL reduced hen egg white lysozyme assessed as apparent rate of renaturation at 10 mM at pH 7 by Micrococcus lysodeikticus lysis-based enzyme assay in presence of 0.5 mM GSSG; procedure, shortened: as §3
[32] = molecular target: Lysozyme C (Gallus gallus) (UniProt P00698); assay: Renaturation of 1 mg/mL reduced hen egg white lysozyme assessed as apparent rate of renaturation at 10 mM at pH 8 by Micrococcus lysodeikticus lysis-based enzyme assay in presence of 1 mM GSSG; procedure, shortened: as §3
[33] = molecular target: Lysozyme C (Gallus gallus) (UniProt P00698); assay: Renaturation of 1 mg/mL reduced hen egg white lysozyme assessed as maximum enzyme activity at 10 mM at pH 7 by Micrococcus lysodeikticus lysis-based enzyme assay in presence of 0.5 mM GSSG; set-up: scale not given: the % may be the effect or the level left; procedure, shortened: as §3
[34] = Dissociation constant, pKa of the compound; type: physicochemical

Activity [1]: 0.008 min⁻¹ | Activity [2]: 85% | Activity [3]: 2% | Activity [4]: 76% | Activity [5]: 27% | Activity [6]: 0.01 min⁻¹ | Activity [7]: 0.061 min⁻¹ | Activity [8]: 0.023 min⁻¹
SMILES: O=C(OCCOCCOCCOCCS)c1ccccc1S

SMILES: C[N+](C)(C)Cc1ccc(S)cc1
Activity [9]: 82% | Activity [10]: 81% | Activity [11]: 0.017 min⁻¹ | Activity [12]: 0.018 min⁻¹

Activity [13]: 88% | Activity [10]: 77% | solubility [14]: soluble | Activity [15]: 0.012 min⁻¹ | Activity [16]: 0.015 min⁻¹ | Activity [17]: 0.022 min⁻¹ | Activity [12]: 0.023 min⁻¹ | Activity [18]: 83% | Activity [19]: 86%
SMILES: C[N+](C)(CCC[N+](C)(C)Cc1ccc(S)cc1)Cc1ccc(S)cc1.[Br-].[Br-]

Activity [4]: 53% | Activity [5]: 9% | Activity [7]: 0.072 min⁻¹ | Activity [8]: 0.08 min⁻¹
SMILES: O=C(OCCOCCS)c1ccc(S)cc1

Activity [1]: 0.013 min⁻¹ | Activity [2]: 55% | Activity [20]: 19% | Activity [4]: 58% | Activity [21]: 62% | solubility [22]: 4000 µM (≈ 1210 µg/mL) | Activity [23]: 0.001 min⁻¹ | Activity [7]: 0.041 min⁻¹ | Activity [24]: 0.009 min⁻¹
SMILES: O=C(OCCOCCOCCS)c1ccccc1S

Activity [25]: 68% | Activity [26]: 2% | solubility [27]: 2000 µM (≈ 541 µg/mL) | Activity [28]: 0.028 min⁻¹ | Activity [29]: 0.012 min⁻¹
SMILES: O=C(OCCOCCOCCS)c1ccccc1

Activity [13]: 49% | Activity [30]: 78% | solubility [14]: soluble | Activity [15]: 0.011 min⁻¹ | Activity [31]: 0.013 min⁻¹ | Activity [17]: 0.017 min⁻¹ | Activity [32]: 0.016 min⁻¹ | Activity [18]: 74% | Activity [33]: 70%
SMILES: C[N+](C)(CCCCCC[N+](C)(C)Cc1ccc(S)cc1)Cc1ccc(S)cc1.[Br-].[Br-]

SMILES: OCCS [2-MERCAPTOETHANOL]
pKa [34]: 9.6

pKa [34]: 8.7
SMILES: N[C@@H](CS)C(=O)O [CYSTEINE]

Activity [1]: 0.025 min⁻¹ | Activity [2]: 57% | Activity [3]: 23% | Activity [4]: 63% | Activity [5]: 16% | Activity [6]: 0.02 min⁻¹ | Activity [7]: 0.076 min⁻¹ | Activity [8]: 0.1 min⁻¹
SMILES: O=C(OCCOCCOCCS)c1ccc(S)cc1

Activity [1]: 0.038 min⁻¹ | Activity [2]: 39% | Activity [3]: 36% | Activity [4]: 73% | Activity [5]: 43% | Activity [6]: 0.045 min⁻¹ | Activity [7]: 0.087 min⁻¹ | Activity [8]: 0.072 min⁻¹
SMILES: O=C(OCCOCCOCCOCCS)c1ccc(S)cc1
